Sampled rows, rich in hits. Any-hit rate of the full collection: about 2.3%.
PAFAH1B3 inh: blocks human PAF acetylhydrolase 1B catalytic subunit 3; Q15102; recombinant PAFAH1B3, FP-rhodamine probe, fluorescence polarization; inhibition, % at 3.39 µM; hit rate 0.28% among 340,000; AID 492972;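 active = inhibition above the screen-wide average of all tested compounds plus 3 SD, cut at about 25% in these data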;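 note: 0% = enzyme with DMSO only and 100% = wells lacking PAFAH1B3 protein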
Target sequence (Q15102 whole entry, looked up): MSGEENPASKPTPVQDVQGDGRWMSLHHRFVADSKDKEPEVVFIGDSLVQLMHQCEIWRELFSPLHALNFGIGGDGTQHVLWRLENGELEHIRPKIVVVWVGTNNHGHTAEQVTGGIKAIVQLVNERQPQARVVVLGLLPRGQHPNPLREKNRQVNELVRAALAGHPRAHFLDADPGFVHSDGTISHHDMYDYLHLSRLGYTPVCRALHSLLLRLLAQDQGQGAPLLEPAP
PAFAH2 FP inh: PAFAH2 (human) inhibition; recombinant PAFAH2, FP-rhodamine activity probe, fluorescence polarization; inhibition, % at 3.39 µM; hit rate 0.99% among 340,000;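 active = inhibition above the mean over all tested compounds plus 3 SD, cut at about 30% in these data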;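 note: inhibitors block probe labeling of enzyme so polarization drops; 0% = enzyme with DMSO and 100% = wells lacking PAFAH2 protein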
Apaf-1 inh: inhibitors of human Apaf-1 apoptosome. reconstituted apoptosome caspase-3 activity, DEVD-Rh110 fluorescence. AID 489030. hit rate 0.71% among 330,000. inhibition, % at 20 µM. O14727; active = inhibition of at least 40% at 20 µM;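 note: plate controls were DMSO wells for no effect and DEVD-CHO caspase inhibitor wells for full effect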
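Medium: Hepes buffer, pH 7.5 / System: biochemical Apaf-1 apoptosome reconstitution / Measured by: Rh110 fluorescence, excitation 480 nm, emission 540 nm / Times: compound with Apaf-1, dATP, procaspase-3 30 min, then 50 min reaction, room temperature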
TDP2 absorb: TDP2 (human) inhibition, absorbance primary screen; hit rate 0.34% among 370,000; AID 720702; recombinant TDP2, T5PNP hydrolysis, p-nitrophenol absorbance 415 nm; O95551; inhibition, % at 12.8 µM;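 active = inhibition above the mean of all tested compounds plus 3 SD, set per campaign, cut at about 25% in these data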;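 note: 0% = DMSO with enzyme and 100% = buffer with substrate but no TDP2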
Target sequence (O95551 whole entry, looked up): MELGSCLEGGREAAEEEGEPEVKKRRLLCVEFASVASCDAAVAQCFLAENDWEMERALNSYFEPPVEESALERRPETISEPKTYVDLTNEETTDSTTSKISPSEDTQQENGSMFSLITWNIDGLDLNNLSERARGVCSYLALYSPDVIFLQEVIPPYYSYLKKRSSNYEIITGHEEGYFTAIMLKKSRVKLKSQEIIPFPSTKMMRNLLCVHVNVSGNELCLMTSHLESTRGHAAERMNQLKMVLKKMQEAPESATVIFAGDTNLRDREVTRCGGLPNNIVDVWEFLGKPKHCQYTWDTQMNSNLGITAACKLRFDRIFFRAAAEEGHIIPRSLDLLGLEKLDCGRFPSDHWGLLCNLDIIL
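Material: recombinant human TDP2; quantity: TDP2 enzyme at 120 nM final; medium: Tris-HCl pH 7.5 with MgCl2; compound: single concentration, 12.8 µM nominal, with 1% DMSO; incubation: 2 h enzyme incubation at 37 °C; signal: epi absorbance; measure: percent inhibition; benchmarks: high control without enzyme, low control DMSO plus TDP2; repeats: singlicate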
PAFAH1B2 FP inh: blocks human PAF acetylhydrolase 1b catalytic subunit 2. P68402. recombinant PAFAH1B2, FP-rhodamine activity probe, fluorescence polarization. inhibition, % at 3.39 µM. hit rate 1.2% among 340,000. AID 492953;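 active = inhibition above the mean of all tested compounds plus 3 SD, cut at about 24% in these data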;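 note: 0% = enzyme with DMSO and 100% = wells lacking PAFAH1B2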
* = called active by the depositor.

How did C[C@@H]1CCN(C2CC2)S(=O)(=O)c2ccc(N3CCC[C@@H]3CO)cc2O1 do in these assays?
TDP2 absorb: 0.3

Results for CC(=O)C1=C(O)C(=O)N(Cc2ccccc2)C1c1ccc(Cl)cc1 (stereo not drawn) ?
PAFAH1B3 inh: 2.9; PAFAH2 FP inh: 7.5; Apaf-1 inh: -1.8; TDP2 absorb: -1.4; PAFAH1B2 FP inh: 29.0*

Results for CCn1cc([N+](=O)[O-])c(C(=O)Nc2ccn(C34CC5CC(CC(C5)C3)C4)n2)n1 ?
PAFAH1B3 inh: 9.2; PAFAH2 FP inh: 1.1; Apaf-1 inh: 3.4; TDP2 absorb: 0.7; PAFAH1B2 FP inh: 29.0*

What do the screens show for `O=C(CN1C(=O)NC2(CCCC2)C1=O)NCCc1ccccc1`?
PAFAH1B3 inh: 10.7; PAFAH2 FP inh: 4.7; Apaf-1 inh: -2.5; TDP2 absorb: 5.2; PAFAH1B2 FP inh: 5.7

Results for CCOC(=O)C1CCN(C2=C(NS(=O)(=O)c3ccc(Cl)cc3)C(=O)c3ccccc3C2=O)CC1 ?
PAFAH1B3 inh: 8.7; PAFAH2 FP inh: 1.4; Apaf-1 inh: 13.6; TDP2 absorb: 17.8; PAFAH1B2 FP inh: 5.7

Results for COC(=O)c1cc2c(c3c4cc(OC)ccc4n(S(=O)(=O)c4cccc(C)c4)c13)C(=O)N(C)C2 ?
TDP2 absorb: 10.4

How did Cc1[nH]c2ccccc2c1/C=N/NC(=O)c1cccc(S(=O)(=O)Nc2cccc(C(F)(F)F)c2)c1 do in these assays?
PAFAH1B3 inh: 43.1*; PAFAH2 FP inh: 12.1; Apaf-1 inh: 13.7; TDP2 absorb: 1.9; PAFAH1B2 FP inh: 34.5*

What do the screens show for `COc1ccc(CCC(=O)Nc2c(-c3ccc(N(C)C)cc3)[nH][nH]c2=O)cc1`?
TDP2 absorb: 60.1*

How did O=C(OCc1cn(Cc2ccccc2C(F)(F)F)nn1)N1CCOCC1 do in these assays?
TDP2 absorb: 4.8

How did C#CCOCCOCCOCCNc1nc(N2CCN(C(=O)CCCCCCCCCCNC(=O)[C@@H](CCSC)n3cc(CCO)nn3)CC2)nc(N2CCN(C(=O)CCCCCCCCCCNC(=O)[C@H]([C@@H](C)CC)n3cc(CCCCN=C(N)N)nn3)CC2)n1 do in these assays?
PAFAH1B3 inh: -2.1; PAFAH2 FP inh: -10.7; Apaf-1 inh: 64.2*; PAFAH1B2 FP inh: 0.9

How did CS(=O)(=O)N1CCC(C(=O)NCC2COc3ccccc3O2)CC1 (stereo not drawn) do in these assays?
TDP2 absorb: 2.2

Results for Cc1ccc2c(c1)N(S(=O)(=O)c1ccc3c(c1)NC(=O)CC(=O)N3)CCO2 ?
PAFAH1B3 inh: -0.8; PAFAH2 FP inh: 22.4; Apaf-1 inh: 2.4; TDP2 absorb: 1.7; PAFAH1B2 FP inh: 7.9

How did O=C(O)Cc1ccc2c(c1)N(S(=O)(=O)c1cccc(C(F)(F)F)c1)CC(C(=O)O)O2 (stereo not drawn) do in these assays?
PAFAH1B3 inh: -5.4; PAFAH2 FP inh: 1.7; Apaf-1 inh: 3.7; TDP2 absorb: -4.5; PAFAH1B2 FP inh: 26.7*

What do the screens show for `COc1ccc(S[C@]2(C(=O)N3CCOCC3)CC(=O)N(c3ccsc3)[C@@H]2c2ccc(OC)cc2)cc1`?
TDP2 absorb: -10.5

Results for COC(=O)[C@H](CC(C)C)N(CCc1cn(Cc2ccccc2)nn1)S(=O)(=O)c1ccccc1Br ?
TDP2 absorb: -0.4

Results for Nc1cc(N)c(OCC(F)(F)F)cc1OCC(F)(F)F ?
PAFAH1B3 inh: 12.3; PAFAH2 FP inh: 5.2; Apaf-1 inh: 83.9*; PAFAH1B2 FP inh: 6.0

Results for CCOC(=O)N1CCN(C(=O)C[C@H]2C[C@@]3(C(=O)OC)C(=C[C@H](C4CCCC4)O[C@@H]3C)N(Cc3cccc4ccccc34)C2=O)CC1 ?
TDP2 absorb: -6.5

How did O=[N+]([O-])c1ccc(O)c(/C=N/NC(=S)Nc2ccc(Cl)cc2Cl)c1 do in these assays?
PAFAH1B3 inh: 23.3; PAFAH2 FP inh: 45.4*; Apaf-1 inh: -9.4; TDP2 absorb: -9.2; PAFAH1B2 FP inh: 42.0*

What do the screens show for `Brc1ccc(N/N=C(/N=Nc2nn[nH]n2)c2ccccc2)cc1`?
PAFAH1B3 inh: 22.7; PAFAH2 FP inh: 44.3*; Apaf-1 inh: 17.0; TDP2 absorb: 3.0; PAFAH1B2 FP inh: 20.7

Results for CC(Oc1ccc(Br)cc1)C(=O)NCC(c1cccs1)N1CCOCC1 (stereo not drawn) ?
PAFAH1B3 inh: 10.5; PAFAH2 FP inh: 3.0; Apaf-1 inh: 18.5; TDP2 absorb: 0.4; PAFAH1B2 FP inh: 26.5*

What do the screens show for `CC(C)(C)c1ccc(OCC(=O)N(Cc2cccs2)C2CCS(=O)(=O)C2)cc1` (stereo not drawn)?
PAFAH1B3 inh: 2.2; PAFAH2 FP inh: 10.8; Apaf-1 inh: 24.5; TDP2 absorb: -0.1; PAFAH1B2 FP inh: 29.1*

What do the screens show for `O=C(CCc1ccccc1)N[C@H]1[C@H](OCc2ccccc2)CCC[C@@]12C(=O)N(Cc1ccccc1)c1ccc(-c3ccccn3)cc12`?
TDP2 absorb: -4.1

Results for O=C(CNc1ccc(Cl)cc1)NNC(=S)NCc1ccccc1 ?
PAFAH1B3 inh: 1.1; PAFAH2 FP inh: -4.1; Apaf-1 inh: 12.3; TDP2 absorb: -12.3; PAFAH1B2 FP inh: 9.1

How did O=C(CSc1n[nH]c(-c2ccc(S(=O)(=O)N3CCCCC3)cc2)n1)Nc1nccs1 do in these assays?
PAFAH1B3 inh: 2.2; PAFAH2 FP inh: 5.5; Apaf-1 inh: -7.9; TDP2 absorb: 2.0; PAFAH1B2 FP inh: 38.6*

How did O=C(O)Cc1ccc(NC(=O)Cc2ccc3ccccc3c2)cc1 do in these assays?
PAFAH1B3 inh: 4.7; PAFAH2 FP inh: 9.0; Apaf-1 inh: 1.1; TDP2 absorb: 2.9; PAFAH1B2 FP inh: 2.7

What do the screens show for `O=S(=O)(NCc1ccccc1)c1ccc(Br)s1`?
PAFAH1B3 inh: -4.3; PAFAH2 FP inh: -3.8; Apaf-1 inh: 8.9; TDP2 absorb: 2.4; PAFAH1B2 FP inh: 17.0

What do the screens show for `COc1ccc(C(=O)OCC(=O)Nc2ccc(OC(F)F)cc2)c(OC)c1`?
PAFAH1B3 inh: 7.3; PAFAH2 FP inh: 67.8*; Apaf-1 inh: -6.2; TDP2 absorb: 2.0; PAFAH1B2 FP inh: 4.7

What do the screens show for `CC1CCN(C(=S)Nc2ccc(SC(F)F)cc2)CC1`?
PAFAH1B3 inh: 0.1; PAFAH2 FP inh: -3.4; Apaf-1 inh: 3.7; TDP2 absorb: -0.9; PAFAH1B2 FP inh: 2.8

How did Oc1c(Br)cc(/C=N/Nc2ccc(Cl)nn2)cc1Br do in these assays?
PAFAH1B3 inh: 27.8*; PAFAH2 FP inh: 32.7*; Apaf-1 inh: 16.9; TDP2 absorb: -10.1; PAFAH1B2 FP inh: 16.4

How did Cc1nc2ccc(S(=O)(=O)NCC(=O)NCCc3ccc(Cl)cc3)cc2s1 do in these assays?
PAFAH1B3 inh: 5.4; PAFAH2 FP inh: 9.8; Apaf-1 inh: 2.3; TDP2 absorb: -11.6; PAFAH1B2 FP inh: 24.5*

Results for CC1CCCCC1NC(=O)CSc1nnc(COc2ccc(Cl)cc2)o1 (stereo not drawn) ?
PAFAH1B3 inh: 9.8; PAFAH2 FP inh: -13.3; Apaf-1 inh: 12.2; TDP2 absorb: 0.5; PAFAH1B2 FP inh: 28.9*

Source: PubChem BioAssay
